Shown is part of a subset that was picked to be rich in hits.
KDM4C inh – KDM4C (human) demethylase inhibition | Q9H3R0 | GST-KDM4C 2-372, H3K9me3 peptide, LANCE TR-FRET | inhibition, % at 12.5 µM | actives 0.15% (n = 96,000);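 active = mean replicate inhibition above about 25%, with at least 55% of replicates also reaching it, limit read from the data, passing the limit was not always enough; inconclusive = only one of those two conditions met; inactive = neither condition met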
Target sequence (Q9H3R0 2-372 limits assumed): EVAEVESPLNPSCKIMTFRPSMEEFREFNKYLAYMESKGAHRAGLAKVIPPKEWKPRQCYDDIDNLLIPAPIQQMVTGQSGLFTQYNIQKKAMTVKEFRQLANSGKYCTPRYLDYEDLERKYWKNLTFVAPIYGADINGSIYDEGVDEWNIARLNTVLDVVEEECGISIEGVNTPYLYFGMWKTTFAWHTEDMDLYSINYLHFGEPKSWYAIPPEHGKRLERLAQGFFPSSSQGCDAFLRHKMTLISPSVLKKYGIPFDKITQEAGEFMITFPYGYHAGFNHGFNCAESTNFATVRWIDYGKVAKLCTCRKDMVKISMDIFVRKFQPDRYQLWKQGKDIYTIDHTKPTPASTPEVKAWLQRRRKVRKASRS
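material = GST-tagged GASC-1 (JMJD2C) catalytic fragment, aa 2-372 | amount = enzyme final amount 10 nM | medium = HEPES buffer, pH 7.5, plus ascorbate | also added = H3K9me3 peptide substrate, Fe(II), 2-oxoglutarate | dosing = single dose | times = 30 min demethylation and 1 h detection at room temperature | detection = LANCE TR-FRET | read-out basis = Fall in 671/618 emission ratio as inhibition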
IDH1 mut inh – inhibitors of human IDH1 R132H. AID 624101. IDH1 R132H reductase, diaphorase/resazurin fluorescence, 60 min. O75874. inhibition, % at 10 µM. actives 0.18% (n = 70,000); in the data active = inhibition above about 34%; inconclusive = no clear call, values can overlap the other calls; inactive = below about 11%;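 also: 0% = DMSO and 100% = no enzyme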
Target sequence (O75874 whole entry R132H): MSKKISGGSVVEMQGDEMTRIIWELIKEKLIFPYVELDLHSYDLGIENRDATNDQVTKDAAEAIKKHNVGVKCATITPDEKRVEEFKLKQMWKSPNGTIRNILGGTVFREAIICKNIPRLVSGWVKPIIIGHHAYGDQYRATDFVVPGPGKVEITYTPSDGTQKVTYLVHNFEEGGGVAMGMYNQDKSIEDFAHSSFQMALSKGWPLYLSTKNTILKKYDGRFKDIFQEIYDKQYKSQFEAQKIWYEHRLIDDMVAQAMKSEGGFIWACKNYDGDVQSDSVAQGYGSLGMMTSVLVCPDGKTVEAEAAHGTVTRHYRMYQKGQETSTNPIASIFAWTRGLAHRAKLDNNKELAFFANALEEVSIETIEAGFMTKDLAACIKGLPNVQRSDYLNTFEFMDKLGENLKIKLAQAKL
T cruzi growth-1 – T. cruzi proliferation inhibition | T. cruzi beta-gal in NIH3T3, GalScreen luminescence, 90 h | inhibition, % at 8.34 µM | actives 5.9% (n = 77,000);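 active = mean inhibition above about 93%, with at least 55% of replicates each passing it, limit read from the data, passing the limit was not always enough; inconclusive = only one of those two conditions holds; inactive = neither condition holds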
T cruzi growth-2 – Trypanosoma cruzi proliferation inhibition | T. cruzi beta-gal in NIH3T3, GalScreen luminescence, 90 h | inhibition, % at 8.35 µM | shares compounds with T cruzi growth-1 | actives 72% (n = 5,600);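 active = mean replicate inhibition above about 95% and at least 55% of replicates individually reaching it, limit read from the data; inconclusive = only one of the two criteria is met; inactive = neither criterion is met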
T cruzi growth-3 – Trypanosoma cruzi proliferation inhibition | inhibition, % at 2.09 µM | shares compounds with T cruzi growth-1 | T. cruzi beta-gal in NIH3T3, GalScreen luminescence, 90 h | actives 21% (n = 5,600) | AID 651740;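 active = mean inhibition above about 95%, with at least 55% of replicates also reaching it, limit read from the data; inconclusive = meets just one of the two conditions; inactive = meets neither condition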;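 also: plate controls were neutral control median for no effect and positive control median for full effect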
3T3 cytotox – NIH/3T3 (mouse) viability loss; AID 651742; actives 14% (n = 5,600); NIH/3T3 viability, CellTiter-Glo ATP luminescence, 90 h; cytotoxicity (signal decrease), % at 8.35 µM; shares compounds with T cruzi growth-1;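 active = mean signal decrease across replicates above about 35% based on untreated-well scatter, with enough replicates individually passing, limit read from the data; inconclusive = no rule stated though some were filed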;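 also: 0% = median of neutral control wells and 100% = median of positive control wells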
NIH3T3 tox 2 – kills mouse NIH/3T3 fibroblasts. AID 651744. NIH/3T3 viability, CellTiter-Glo ATP luminescence, 90 h. inhibition, % at 24.9 µM. shares compounds with T cruzi growth-1. actives 56% (n = 5,600);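 active = mean loss of cell viability signal at or above a set limit, and enough replicates individually reaching it; inconclusive = meets only the mean limit or only the replicate share; inactive = meets neither condition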;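 also: 0% = median of neutral control wells and 100% = median of positive control wells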
* marks the source's active call; other numbers are inactive results; ? = inconclusive; / = no result given.

SMILES | KDM4C inh | IDH1 mut inh | T cruzi growth-1 | T cruzi growth-2 | T cruzi growth-3 | 3T3 cytotox | NIH3T3 tox 2
COC(=O)c1ccccc1NC(=O)COc1ccc(C(C)C)cc1Br | / | 0.1 | / | / | / | / | /
Cc1ccc(S(=O)(=O)N(C)C[C@H]2Oc3c(NC(=O)Nc4c(C)noc4C)cccc3C(=O)N([C@H](C)CO)C[C@@H]2C)cc1 | -1.2 | / | -52.5 | / | / | / | /
C[C@H](CO)N1C[C@H](C)[C@@H](CN(C)C(=O)Nc2ccc3c(c2)OCO3)Oc2ncc(-c3cncnc3)cc2C1=O | 15.0 | 4.6 | 104.4* | 15.3 | -24.5 | -5.8 | 7.7
C/C=C/c1ccccc1[C@@H]1[C@@H](C#N)N(S(=O)(=O)c2cccc(F)c2)[C@H]1CO | 0.6 | / | / | / | / | / | /
O=C(Nc1cc(F)ccc1F)N1CCCCN2[C@@H](CO)[C@@H](c3ccc(-c4cncnc4)cc3)[C@@H]2C1 | 0.7 | / | 108.2* | -6.0 | -12.8 | -30.9 | -6.4
C[C@@H]1CCCCO[C@@H](CN(C)Cc2ccncc2)[C@H](C)CN([C@H](C)CO)C(=O)c2cc(NS(C)(=O)=O)ccc2O1 | 1.6 | 5.1 | 102.4* | -24.9 | -13.1 | 8.2 | 11.7
Cc1ccc(-c2ccc([C@@H]3[C@H]4CN(C(=O)Nc5ccccc5)CCCCN4[C@H]3CO)cc2)cc1 | 1.2 | / | ? | ? | 95.0 | 33.2 | 103.4*
N#C[C@@H]1[C@@H](c2ccc(-c3ccc(F)cc3)cc2)[C@H](CO)N1C(=O)Cc1ccccc1 | -1.4 | / | 61.8 | / | / | / | /
N#C[C@@H]1[C@@H](c2ccc(C3=CCCCC3)cc2)[C@H](CO)N1C(=O)c1cccc(F)c1 | -0.7 | / | 100.3* | 87.6 | 32.7 | 5.2 | 75.7*
C[C@@H]1CN([C@H](C)CO)C(=O)Cc2cc(NC(=O)Nc3ccccc3)ccc2O[C@@H]1CN(C)C | -0.3 | / | 93.0 | / | / | / | /
CCC(=O)N1CC[C@@H]2[C@H]1c1cc(-c3cccc(OC)c3)ccc1N(C)[C@@H]2CO | 0.4 | / | 105.4* | 104.5* | 108.5* | 27.3 | 15.4
O=C(CCNc1ccc(Cl)c(C(F)(F)F)c1)c1ccccc1 | / | 0.6 | / | / | / | / | /
C[C@@H]1CCCCO[C@H](CN(C)C(=O)Nc2ccc(C(F)(F)F)cc2)[C@H](C)CN([C@@H](C)CO)C(=O)c2cc(NC(=O)Nc3cccc4ccccc34)ccc2O1 | -1.1 | / | 85.6 | / | / | / | /
COCCN(C[C@@H]1N[C@@H](CO)[C@@H]1c1ccc(-c2cccc(F)c2)cc1)C(C)=O | 1.8 | / | 104.6* | 101.5* | 38.8 | -22.0 | 13.8
C[C@@H]1CN([C@@H](C)CO)S(=O)(=O)c2ccc(-c3ccccc3)cc2O[C@H]1CN(C)Cc1ccccc1 | 0.6 | 2.6 | 83.5 | / | / | / | /
COc1ccccc1S(=O)(=O)N(C)C[C@@H]1Oc2cc(C#CCC(C)C)ccc2S(=O)(=O)N([C@@H](C)CO)C[C@H]1C | 1.9 | 1.3 | ? | 96.6* | 108.4* | 23.8 | 41.3*
C[C@H](CO)N1C[C@H](C)[C@@H](CN(C)S(=O)(=O)c2ccc(Cl)cc2)OCCCC[C@H](C)Oc2ccc(NS(=O)(=O)c3ccccc3)cc2C1=O | 0.3 | / | / | / | / | / | /
COc1ccc(CN(C)C[C@H]2Oc3c(NS(=O)(=O)c4cccs4)cccc3C(=O)N([C@H](C)CO)C[C@H]2C)cc1 | 0.2 | -1.6 | -5.6 | / | / | / | /
O=C(C[C@@H]1C=C[C@@H](NC(=O)c2ccncc2)[C@@H](CO)O1)Nc1ccccc1 | 1.7 | / | / | / | / | / | /
C[C@@H]1CN([C@@H](C)CO)C(=O)c2cc(NC(=O)C3CCCCC3)ccc2O[C@@H](C)CCCCO[C@H]1CN(C)Cc1ccccc1 | 0.3 | / | 108.7* | 108.0* | 84.7 | -17.8 | 45.2*
C[C@@H]1CCCCO[C@@H](CN(C)C(=O)Nc2cccc3ccccc23)[C@H](C)CN([C@@H](C)CO)C(=O)c2cc(NC(=O)NC3CCCCC3)ccc2O1 | -0.1 | / | 40.6 | / | / | / | /
Cc1noc(C)c1S(=O)(=O)N(C)C[C@@H]1OCCCC[C@@H](C)Oc2ccc(NC(=O)Nc3ccc(F)cc3)cc2C(=O)N([C@@H](C)CO)C[C@H]1C | -0.9 | -0.6 | 86.1 | / | / | / | /
CC(C)CC#Cc1cnc2c(c1)C(=O)N([C@H](C)CO)C[C@H](C)[C@@H](CN(C)Cc1cccc(F)c1)O2 | -1.7 | -0.5 | 111.6* | 106.4* | 74.2 | 6.9 | 106.9*
COc1ccc(C#Cc2ccc([C@@H]3[C@@H](CO)N4CCCCN(C(=O)Nc5ccccc5F)C[C@@H]34)cc2)cc1 | -1.3 | / | 126.8* | 99.1* | 113.8* | -41.6 | 51.0*
C/C=C/c1ccc([C@@H]2[C@@H](CO)N3CCCCN(S(=O)(=O)c4cccc(C)c4)C[C@@H]23)cc1 | 0.1 | / | 108.2* | 100.1* | 81.5 | -5.8 | 73.3*
SMILES | KDM4C inh | IDH1 mut inh | T cruzi growth-1 | T cruzi growth-2 | T cruzi growth-3 | 3T3 cytotox | NIH3T3 tox 2
C[C@H]1CN([C@@H](C)CO)S(=O)(=O)c2ccc(-c3cccnc3)cc2O[C@@H]1CN(C)Cc1ccncc1 | -1.7 | 23.1 | ? | 100.8* | 62.8 | 12.3 | 27.5*
C[C@@H]1CN([C@H](C)CO)C(=O)c2cc(NC(=O)CCC(F)(F)F)ccc2O[C@@H](C)CCCCO[C@@H]1CN(C)Cc1ccc(Cl)c(Cl)c1 | 18.8 | -2.0 | 64.5 | / | / | / | /
CO[C@H]1CN(C)C(=O)c2ccc(NC(=O)c3ccc4c(c3)OCO4)cc2OC[C@H](C)N(CCC(F)(F)F)C[C@H]1C | 2.2 | 0.2 | 33.7 | / | / | / | /
CCCN(C)C[C@H]1Oc2cc(C#Cc3cccc(F)c3)ccc2S(=O)(=O)N([C@H](C)CO)C[C@@H]1C | -0.4 | 0.6 | 110.3* | 112.0* | 56.1 | 0.5 | 103.9*
Cn1cnc(S(=O)(=O)N2CCCCN3[C@@H](CO)[C@@H](c4ccc(-c5ccccc5)cc4)[C@@H]3C2)c1 | 1.6 | / | 114.1* | 4.7 | -12.2 | -15.3 | 39.7*
COc1ccc(NC(=O)N(C)C[C@H]2OCCCC[C@H](C)Oc3ccc(NC(=O)CCCN(C)C)cc3C(=O)N([C@H](C)CO)C[C@@H]2C)cc1 | 5.6 | / | -28.3 | / | / | / | /
C[C@H](CO)N1C[C@H](C)[C@@H](CN(C)Cc2ccccc2)Oc2cc(C#C[C@@H](C)O)ccc2S1(=O)=O | / | 0.0 | 34.1 | / | / | / | /
N#C[C@H]1[C@@H](c2ccc(/C=C/c3ccccc3)cc2)[C@@H](CO)N1C(=O)C1CC1 | -0.5 | / | ? | 106.2* | 40.3 | 19.8 | 34.8*
CN(C)CC(=O)Nc1ccc2c(c1)[C@H]1C[C@@H](CC(=O)NCc3cccnc3)O[C@H](CO)[C@H]1O2 | -0.3 | 0.2 | 29.3 | / | / | / | /
Cc1ccc(S(=O)(=O)Nc2ccc3c(c2)C(=O)N([C@H](C)CO)C[C@@H](C)[C@H](CN(C)S(=O)(=O)c2ccc(C)cc2)OCCCC[C@H](C)O3)cc1 | 0.7 | / | 91.2 | / | / | / | /
CO[C@@H]1CN(C)C(=O)c2cc(NS(C)(=O)=O)ccc2OC[C@@H](C)N(S(C)(=O)=O)C[C@@H]1C | -0.4 | 0.0 | 3.0 | / | / | / | /
C[C@H](CO)N1C[C@H](C)[C@H](CN(C)C(=O)Nc2cccc3ccccc23)OCCCC[C@H](C)Oc2ccc(NC(=O)Nc3ccc(C(F)(F)F)cc3)cc2C1=O | -0.5 | / | 10.4 | / | / | / | /
Cc1ccc(S(=O)(=O)N(C)C[C@@H]2OCCCC[C@H](C)Oc3ccc(NC(=O)NC4CCCCC4)cc3C(=O)N([C@@H](C)CO)C[C@H]2C)cc1 | -1.8 | 0.4 | 29.1 | / | / | / | /
CN1[C@@H]2Cn3c(ccc(-c4ccccc4)c3=O)[C@H]1[C@@H](C(=O)NCCc1ccccc1)[C@@H]2CO | -2.6 | / | 48.3 | / | / | / | /
